Source: ChEMBL document CHEMBL1649328, “Assessment of pandemic and seasonal influenza A (H1N1) virus susceptibility to neuraminidase inhibitors in three enzyme activity inhibition assays” (Antimicrob Agents Chemother, 2010)

Legend:
Format in all cases: functional, organism-based
[1] = system: Influenza A virus; test: Antiviral activity against influenza A (A/Montana/02/2009 (H1N1)) virus harboring neuraminidase H275Y mutant after 16 to 18 hrs by fetuin substrate based colorimetric assay
Summary of the method: (§1)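 Colorimetric NA inhibition with fetuin substrate. Virus was diluted in NA-Star buffer (26 mM MES, 4 mM CaCl2, pH 6.0) to give OD549 of 0.4–0.8 after 18 h. It was preincubated with ten half-log inhibitor dilutions (0.03–1,000 nM final) for 1 h at 37°C, then with fetuin (5.5 mg/ml final) for 16–18 h at 37°C. Released sialic acid was read at 549 nm after periodate/TBA reaction and butanol extraction. IC50 came from a Vmax·[1−x/(K+x)] fit, mean of ≥2 experiments.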

[2] = system: Influenza A virus; test: Antiviral activity against influenza A (A/Singapore/57/2009 (H1N1)) virus harboring neuraminidase H275Y mutant after 16 to 18 hrs by fetuin substrate based colorimetric assay; summary of the method: as §1
[3] = system: Influenza A virus; test: Antiviral activity against influenza A (A/North Carolina/01/2009 (H1N1)) virus harboring neuraminidase H275Y mutant after 30 mins by NA-star substrate based chemiluminescent assay
Summary of the method: (§2)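 Titrated virus in NA-Star buffer (26 mM MES, 4 mM CaCl2, pH 6.0) was preincubated with ten half-log inhibitor dilutions (0.03–1,000 nM final) for 30 min at 37°C, then with substrate for 30 min at room temperature. Accelerator solution was added and luminescence read for 0.1 s. IC50 came from a Vmax·[1−x/(K+x)] fit, mean of ≥3 experiments.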

[4] = system: Influenza A virus; test: Antiviral activity against influenza A (A/Osaka/180/2009 (H1N1)) virus harboring neuraminidase H275Y mutant after 16 to 18 hrs by fetuin substrate based colorimetric assay; summary of the method: as §1
[5] = system: Influenza A virus; test: Antiviral activity against influenza A (A/Singapore/57/2009 (H1N1)) virus harboring neuraminidase H275Y mutant after 30 mins by MUNANA substrate based fluorometric assay
Summary of the method: (§3)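 Fluorometric NA inhibition with MUNANA (100 μM final). Titrated virus in NA-Star buffer (26 mM MES, 4 mM CaCl2, pH 6.0) was preincubated with ten half-log inhibitor dilutions (0.03–1,000 nM final) for 30 min at 37°C, then with substrate for 30 min at 37°C. The reaction was stopped with 0.1 M glycine in 25% ethanol, pH 10.7, and 4-methylumbelliferone was read at ex 365/em 450 nm. IC50 came from a Vmax·[1−x/(K+x)] fit, mean of ≥3 experiments.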

[6] = system: Influenza A virus; test: Antiviral activity against influenza A (A/Singapore/57/2009 (H1N1)) virus harboring neuraminidase H275Y mutant after 30 mins by NA-star substrate based chemiluminescent assay; summary of the method: as §2
[7] = system: Influenza A virus; test: Antiviral activity against influenza A (A/Washington/29/2009 (H1N1)) virus harboring neuraminidase H275Y mutant after 30 mins by NA-star substrate based chemiluminescent assay; summary of the method: as §2
[8] = system: Influenza A virus; test: Antiviral activity against influenza A (A/North Carolina/01/2009 (H1N1)) virus harboring neuraminidase H275Y mutant after 16 to 18 hrs by fetuin substrate based colorimetric assay; summary of the method: as §1
[9] = system: Influenza A virus; test: Antiviral activity against influenza A (A/Osaka/180/2009 (H1N1)) virus harboring neuraminidase H275Y mutant after 30 mins by NA-star substrate based chemiluminescent assay; summary of the method: as §2
[10] = system: Influenza A virus; test: Antiviral activity against influenza A (A/Montana/02/2009 (H1N1)) virus harboring neuraminidase H275Y mutant after 30 mins by MUNANA substrate based fluorometric assay; summary of the method: as §3
[11] = system: Influenza A virus; test: Antiviral activity against influenza A (A/North Carolina/01/2009 (H1N1)) virus harboring neuraminidase H275Y mutant after 30 mins by MUNANA substrate based fluorometric assay; summary of the method: as §3
[12] = system: Influenza A virus; test: Antiviral activity against influenza A (A/Washington/29/2009 (H1N1)) virus harboring neuraminidase H275Y mutant after 16 to 18 hrs by fetuin substrate based colorimetric assay; summary of the method: as §1
[13] = system: Influenza A virus; test: Antiviral activity against influenza A (A/Montana/02/2009 (H1N1)) virus harboring neuraminidase H275Y mutant after 30 mins by NA-star substrate based chemiluminescent assay; summary of the method: as §2
[14] = system: Influenza A virus; test: Antiviral activity against influenza A (A/Osaka/180/2009 (H1N1)) virus harboring neuraminidase H275Y mutant after 30 mins by MUNANA substrate based fluorometric assay; summary of the method: as §3
[15] = system: Influenza A virus; test: Antiviral activity against influenza A (A/Hong Kong/2369/2009 (H1N1)) virus harboring neuraminidase H275Y mutant after 16 to 18 hrs by fetuin substrate based colorimetric assay; summary of the method: as §1
[16] = system: Influenza A virus; test: Antiviral activity against influenza A (A/Washington/29/2009 (H1N1)) virus harboring neuraminidase H275Y mutant after 30 mins by MUNANA substrate based fluorometric assay; summary of the method: as §3
[17] = system: Influenza A virus; test: Antiviral activity against influenza A (A/Hong Kong/2369/2009 (H1N1)) virus harboring neuraminidase H275Y mutant after 30 mins by MUNANA substrate based fluorometric assay; summary of the method: as §3
[18] = system: Influenza A virus; test: Antiviral activity against influenza A (A/Hong Kong/2369/2009 (H1N1)) virus harboring neuraminidase H275Y mutant after 30 mins by NA-star substrate based chemiluminescent assay; summary of the method: as §2

Row | SMILES | IC50 [1] | IC50 [2] | IC50 [3] | IC50 [4] | IC50 [5] | IC50 [6] | IC50 [7] | IC50 [8] | IC50 [9] | IC50 [10] | IC50 [11] | IC50 [12] | IC50 [13] | IC50 [14] | IC50 [15] | IC50 [16] | IC50 [17] | IC50 [18]
1 | CO[C@@H]([C@@H]1OC(C(=O)O)=C[C@H](NC(=N)N)[C@H]1NC(C)=O)[C@H](O)CO [LANINAMIVIR] | 0.82 nM | 1.12 nM | 0.34 nM | 3.32 nM | 0.87 nM | 0.74 nM | 0.82 nM | 0.89 nM | 0.48 nM | 1.05 nM | 0.92 nM | 2.14 nM | 0.34 nM | 1.43 nM | 2.16 nM | 1.19 nM | 1.08 nM | 0.78 nM
2 | CC(=O)N[C@H]1[C@H]([C@H](O)[C@H](O)CO)OC(C(=O)O)=C[C@@H]1NC(=N)N [ZANAMIVIR] | 2.38 nM | 2.83 nM | 0.42 nM | 3.17 nM | 1 nM | 0.4 nM | 0.51 nM | 1.96 nM | 0.35 nM | 1.15 nM | 1.16 nM | 2.66 nM | 0.42 nM | 1.29 nM | 3.61 nM | 0.83 nM | 1.02 nM | 0.43 nM
